The source made the active and inactive calls. The calls are words filed in the database; no cut-off is given here.
Assays:
Yellow fever virus [1] = assay: Antiviral activity against YFV Jimenez infected in Syrian golden hamster assessed as weight change at 100 mg/kg, ip bid for 7 days; assay type: functional; conditions: route intraperitoneal
Yellow fever virus [2] = assay: Antiviral activity against YFV Jimenez infected in Syrian golden hamster assessed as weight change at 32 mg/kg, ip bid for 7 days; assay type: functional; conditions: route intraperitoneal
Yellow fever virus [3] = assay: Antiviral activity against YFV Jimenez infected in Syrian golden hamster assessed as weight change at 10 mg/kg, ip bid for 7 days; assay type: functional; conditions: route intraperitoneal
Yellow fever virus [4] = assay: Antiviral activity against YFV Jimenez infected in Syrian golden hamster assessed as weight change at 100 mg/kg, po bid for 7 days; assay type: functional
Yellow fever virus [5] = assay: Antiviral activity against YFV Jimenez infected in Syrian golden hamster assessed as weight change at 32 mg/kg, po bid for 7 days; assay type: functional
Yellow fever virus [6] = assay: Antiviral activity against YFV Jimenez infected in Syrian golden hamster liver administered 4 hrs before viral challenge twice daily for 4 days post-infection by infectious cell culture assay; assay type: functional, organism-based
Outline: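 Liver was collected at necropsy 4 dpi from 5 hamsters per group, after b.i.d. dosing that began 4 h before i.p. Jimenez YFV challenge. Homogenates were diluted serially from 10−1 to 10−8 onto semiconfluent Vero cells in four replicate columns. CPE was scored microscopically after 6 days, and titer was extrapolated from dilution and tissue weight.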

Yellow fever virus [7] = assay: Antiviral activity against YFV Jimenez infected in Syrian golden hamster liver assessed as survival at 100 mg/kg/day, ip bid for 8 days administered after 1 day post-infection; assay type: functional, organism-based
Yellow fever virus [8] = assay: Antiviral activity against YFV Jimenez infected in Syrian golden hamster liver assessed as survival at 100 mg/kg/day, ip bid for 8 days administered after 2 days post-infection; assay type: functional, organism-based
Yellow fever virus [9] = assay: Antiviral activity against YFV Jimenez infected in Syrian golden hamster liver treated 4 hrs before viral challenge assessed as survival at 100 mg/kg/day, ip bid for 8 days; assay type: functional, organism-based
Yellow fever virus [10] = assay: Antiviral activity against YFV Jimenez infected in Syrian golden hamster liver assessed as survival at 100 mg/kg/day, ip bid for 8 days administered after 3 days post-infection; assay type: functional, organism-based
Yellow fever virus [11] = assay: Antiviral activity against YFV Jimenez infected in Syrian golden hamster liver assessed as mean day to death at 100 mg/kg/day, ip bid for 8 days administered after 1 day post-infection; assay type: functional; conditions: route intraperitoneal
Yellow fever virus [12] = assay: Antiviral activity against YFV Jimenez infected in Syrian golden hamster liver assessed as mean day to death at 100 mg/kg/day, ip bid for 8 days administered after 2 days post-infection; assay type: functional; conditions: route intraperitoneal
Yellow fever virus [13] = assay: Antiviral activity against YFV Jimenez infected in Syrian golden hamster liver assessed as mean day to death at 100 mg/kg/day, ip bid for 8 days administered after 3 days post-infection; assay type: functional; conditions: route intraperitoneal
Yellow fever virus [14] = assay: Antiviral activity against YFV Jimenez infected in Syrian golden hamster liver treated 4 hrs before viral challenge assessed as mean day to death at 100 mg/kg/day, ip bid for 8 days; assay type: functional; conditions: route intraperitoneal
Yellow fever virus [15] = assay: Antiviral activity against YFV Jimenez infected in Syrian golden hamster liver treated 4 hrs before viral challenge assessed as serum alanine aminotransferase at 100 mg/kg/day, ip bid for 8 days; assay type: functional; conditions: route intraperitoneal
Outline: (§1)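 YFV (Jimenez)-infected female hamsters were treated b.i.d. i.p. or p.o. Serum was drawn by ocular sinus at 6 dpi. ALT was read with a colorimetric kit adapted to microplates: substrate plus serum for 30 min at 37°C, then colour reagent and developer, absorbance at 505 nm. Values are IU/liter against saline controls.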

Yellow fever virus [16] = assay: Antiviral activity against YFV Jimenez infected in Syrian golden hamster liver assessed as alanine aminotransferase at 100 mg/kg/day, ip bid for 8 days administered after 2 days post-infection; assay type: functional; conditions: route intraperitoneal; outline: as §1
Yellow fever virus [17] = assay: Antiviral activity against YFV Jimenez infected in Syrian golden hamster liver assessed as alanine aminotransferase at 100 mg/kg/day, ip bid for 8 days administered after 3 days post-infection; assay type: functional; conditions: route intraperitoneal; outline: as §1
Yellow fever virus [18] = assay: Antiviral activity against YFV Jimenez infected in Syrian golden hamster liver treated 4 hrs before viral challenge assessed as weight change at 100 mg/kg/day, ip bid for 8 days; assay type: functional; conditions: route intraperitoneal
Yellow fever virus [19] = assay: Antiviral activity against YFV Jimenez infected in Syrian golden hamster liver assessed as weight change at 100 mg/kg/day, ip bid for 8 days administered after 1 day post-infection; assay type: functional; conditions: route intraperitoneal
Yellow fever virus [20] = assay: Antiviral activity against YFV Jimenez infected in Syrian golden hamster liver assessed as weight change at 100 mg/kg/day, ip bid for 8 days administered after 2 days post-infection; assay type: functional; conditions: route intraperitoneal
Yellow fever virus [21] = assay: Antiviral activity against YFV Jimenez infected in Syrian golden hamster liver assessed as weight change at 100 mg/kg/day, ip bid for 8 days administered after 3 days post-infection; assay type: functional; conditions: route intraperitoneal
[22] = Toxicity in MDBK cells; assay type: cell-based, Bos taurus; conditions: cattle
[23] = Selectivity index, ratio of CC50 for MDBK cells to […] for BVDV; assay type: functional
Yellow fever virus [24] = assay: Antiviral activity against YFV Jimenez infected in Syrian golden hamster liver assessed as mean day to death at 100 mg/kg/day, ip bid for 8 days administered after 4 day post-infection; assay type: functional; conditions: route intraperitoneal
Yellow fever virus [25] = assay: Antiviral activity against YFV Jimenez infected in Syrian golden hamster liver assessed as mean day to death at 100 mg/kg/day, ip bid for 8 days administered after 5 day post-infection; assay type: functional; conditions: route intraperitoneal
Yellow fever virus [26] = assay: Antiviral activity against YFV Jimenez infected in Syrian golden hamster liver assessed as alanine aminotransferase at 100 mg/kg/day, ip bid for 8 days administered after 4 day post-infection; assay type: functional; conditions: route intraperitoneal; outline: as §1
Yellow fever virus [27] = assay: Antiviral activity against YFV Jimenez infected in Syrian golden hamster liver assessed as alanine aminotransferase at 100 mg/kg/day, ip bid for 8 days administered after 5 day post-infection; assay type: functional; conditions: route intraperitoneal; outline: as §1

## NC(=O)c1nccn([C@@H]2O[C@H](CO)[C@@H](O)[C@H]2O)c1=O
Yellow fever virus [1]
  Activity: 7.1 g
Yellow fever virus [2]
  Activity: 5.2 g
Yellow fever virus [3]
  Activity: -1.8 g
Yellow fever virus [4]
  Activity: 6.3 g
Yellow fever virus [5]
  Activity: 4.4 g
Yellow fever virus [6]
  Activity: Active
Yellow fever virus [7]
  Activity: Active
Yellow fever virus [8]
  Activity: Active
Yellow fever virus [9]
  Activity: Active
Yellow fever virus [10]
  Activity: Active
Yellow fever virus [11]
  Activity: >21 days
Yellow fever virus [12]
  Activity: >21 days
Yellow fever virus [13]
  Activity: >21 days
Yellow fever virus [14]
  Activity: >21 days
Yellow fever virus [15]
  Activity: 58 IU/L
Yellow fever virus [16]
  Activity: 57 IU/L
Yellow fever virus [17]
  Activity: 79 IU/L
Yellow fever virus [18]
  Activity: 6 g
Yellow fever virus [19]
  Activity: 6.1 g
Yellow fever virus [20]
  Activity: 6.3 g
Yellow fever virus [21]
  Activity: 2.9 g
[22]
  CC50: 2900 µM
[23]
  Ratio CC50/EC50: 207
Yellow fever virus [24]
  Activity: 6 days
Yellow fever virus [25]
  Activity: 7.4 days
Yellow fever virus [26]
  Activity: 108 IU/L
Yellow fever virus [27]
  Activity: 205 IU/L

Source: ChEMBL document CHEMBL1145477, “Activity of T-1106 in a hamster model of yellow Fever virus infection” (Antimicrob Agents Chemother, 2007)
